Measurements as given in ChEMBL document CHEMBL4351001, “2-Aminoimidazole-based antagonists of the 5-HT6 receptor - A new concept in aminergic GPCR ligand design” (Eur J Med Chem, 2019).

Legend:
[1] = biological target: 5-hydroxytryptamine receptor 2A (Homo sapiens, UniProt P28223); test: Displacement of [3H]ketanserin from human 5HT2A receptor expressed in CHOK1 cells incubated for 1 hr by liquid scintillation counter method; assay type: cell-based
[2] = Solubility of compound in water; assay type: physicochemical; details: buffer
[3] = biological target: T1, 5-hydroxytryptamine receptor 1A (Homo sapiens, UniProt P08908); test: Displacement of [3H]-8-OH-DPAT from human 5HT1A receptor expressed in HEK293 cells incubated for 1 hr by liquid scintillation counter method; assay type: cell-based
T1 sequence (P08908 whole entry): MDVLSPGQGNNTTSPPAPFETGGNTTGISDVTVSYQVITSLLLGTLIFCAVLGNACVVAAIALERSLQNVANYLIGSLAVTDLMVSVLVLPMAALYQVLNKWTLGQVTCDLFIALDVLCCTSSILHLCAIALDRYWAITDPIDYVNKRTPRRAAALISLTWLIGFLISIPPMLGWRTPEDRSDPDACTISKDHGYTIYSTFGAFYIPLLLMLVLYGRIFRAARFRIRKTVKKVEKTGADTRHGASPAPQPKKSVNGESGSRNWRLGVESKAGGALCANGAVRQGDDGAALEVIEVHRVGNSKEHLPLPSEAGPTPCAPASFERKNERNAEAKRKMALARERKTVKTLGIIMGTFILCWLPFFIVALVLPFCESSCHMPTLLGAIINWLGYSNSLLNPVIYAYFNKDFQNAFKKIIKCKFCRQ
Method in brief: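 HEK293 cells stably expressing human 5-HT1AR; membranes in 50 mM Tris–HCl, 0.1 mM EDTA, 4 mM MgCl2, 10 μM pargyline, 0.1% ascorbate; incubated 1 h at room temperature, then filtered. Nonspecific binding defined with 10 μM 5-HT.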

5-hydroxytryptamine receptor 2A, sequence (P28223 whole entry): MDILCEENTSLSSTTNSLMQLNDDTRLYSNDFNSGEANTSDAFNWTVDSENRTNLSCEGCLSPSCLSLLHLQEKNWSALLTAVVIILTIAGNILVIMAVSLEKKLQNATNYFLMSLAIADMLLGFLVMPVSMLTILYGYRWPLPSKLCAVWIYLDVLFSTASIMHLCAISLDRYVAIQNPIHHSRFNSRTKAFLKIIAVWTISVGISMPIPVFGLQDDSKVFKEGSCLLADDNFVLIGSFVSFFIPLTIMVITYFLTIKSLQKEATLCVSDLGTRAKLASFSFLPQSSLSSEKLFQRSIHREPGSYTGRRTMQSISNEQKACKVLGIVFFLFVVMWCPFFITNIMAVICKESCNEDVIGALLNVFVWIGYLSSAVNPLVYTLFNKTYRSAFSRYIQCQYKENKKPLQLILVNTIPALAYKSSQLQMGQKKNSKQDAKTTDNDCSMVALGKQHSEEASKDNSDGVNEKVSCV

| Ki [1] | solubility [2] | Ki ([3]; hek293) | Ki ([3]; read-out: Ki) | Structure (SMILES) | Ki ([1]; read-out: Ki) |
| --- | --- | --- | --- | --- | --- |
| Not Active | Insoluble | Not Active | – | Cc1sc(N)nc1-c1cn(S(=O)(=O)c2cccc3ccccc23)c2ccccc12 | – |
| – | Insoluble | – | – | CCC(=O)Nc1nc(CC)c(-c2cn(S(=O)(=O)c3ccccc3)c3ccc(OC)cc23)[nH]1 | – |
| – | – | – | > 10 µM | COc1ccc2c(c1)c(-c1[nH]c(N)nc1C)cn2S(=O)(=O)c1cccc2ccccc12 | 1.66 µM |
| – | Insoluble | – | > 10 µM | COc1ccc2c(c1)c(-c1cnc(NC(C)=O)[nH]1)cn2S(=O)(=O)c1ccccc1 | – |
| – | Insoluble | Not Active | – | Cc1sc(N)nc1-c1cn(S(=O)(=O)c2ccccc2)c2ccccc12 | – |
| – | Insoluble | – | – | CC(=O)Nc1nc(C)c(-c2cn(S(=O)(=O)c3cccc4ccccc34)c3ccccc23)[nH]1 | – |
| – | Insoluble | – | – | COc1ccc2c(c1)c(-c1nc(N)sc1C)cn2S(=O)(=O)c1ccccc1 | 2.46 µM |
| – | Soluble | – | – | CCc1nc(N)[nH]c1-c1cn(S(=O)(=O)c2ccccc2)c2ccccc12.Cl | 0.107 µM |
| – | Soluble | – | – | COc1ccc2c(c1)c(-c1[nH]c(N)nc1C)cn2S(=O)(=O)c1ccc2ccccc2c1.Cl | 1.05 µM |
| – | Insoluble | Not Active | – | COc1ccc2c(c1)c(-c1[nH]c(NCc3ccccc3)nc1C)cn2S(=O)(=O)c1ccccc1 | – |
| – | Soluble | – | – | Cl.Nc1ncc(-c2cccc3c2ccn3S(=O)(=O)c2ccccc2)[nH]1 | 2.29 µM |
| – | Insoluble | – | > 10 µM | CC(=O)Nc1ncc(-c2cn(S(=O)(=O)c3ccccc3)c3ccccc23)[nH]1 | – |
| – | Insoluble | – | > 10 µM | CC(=O)Nc1nc(C)c(-c2c(C)n(S(=O)(=O)c3ccccc3)c3ccccc23)[nH]1 | – |

Further lines, the compound ahead of its results:

| Structure (SMILES) | Ki [1] | solubility [2] | Ki ([3]; hek293) | Ki ([3]; read-out: Ki) | Ki ([1]; read-out: Ki) |
| --- | --- | --- | --- | --- | --- |
| COc1ccc2c(c1)c(-c1[nH]c(NC(C)=O)nc1C)cn2S(=O)(=O)c1cccc2ccccc12 | – | Insoluble | – | – | > 10 µM |
| COc1ccc2c(c1)c(-c1[nH]c3nccc[n+]3c1C)cn2S(=O)(=O)c1ccccc1.[Br-] | – | Soluble | – | > 10 µM | > 10 µM |
| COc1ccc2c(c1)c(-c1nc(N)sc1C)cn2S(=O)(=O)c1cccc2ccccc12 | – | Insoluble | – | – | – |
| COc1ccc2c(c1)c(-c1[nH]c(NC(C)=O)nc1C)cn2S(=O)(=O)c1ccccc1 | – | Insoluble | – | > 10 µM | > 10 µM |
| CCC(=O)Nc1nc(C)c(-c2cn(S(=O)(=O)c3cccc(F)c3)c3ccc(OC)cc23)[nH]1 | – | Insoluble | – | > 10 µM | > 10 µM |
| COc1ccc2c(c1)c(-c1nc(N)sc1C)cn2S(=O)(=O)c1ccc2ccccc2c1 | – | Insoluble | – | – | – |
| COc1ccc2c(c1)c(-c1[nH]c3cccc[n+]3c1C)cn2S(=O)(=O)c1ccccc1.[Br-] | – | Soluble | – | – | > 10 µM |
| CCC(=O)Nc1nc(C)c(-c2ccc3ccn(S(=O)(=O)c4ccccc4)c3c2)[nH]1 | – | Insoluble | – | – | 7.41 µM |
| CCC(=O)Nc1nc(C)c(-c2cn(S(=O)(=O)c3ccc4ccccc4c3)c3ccc(OC)cc23)[nH]1 | – | Insoluble | – | – | > 10 µM |
| CCC(=O)Nc1nc(C)c(-c2cn(S(=O)(=O)c3cccc4ccccc34)c3ccccc23)[nH]1 | – | Insoluble | – | – | > 10 µM |
| CCc1nc(NC(C)=O)[nH]c1-c1cn(S(=O)(=O)c2ccccc2)c2ccccc12 | – | Insoluble | – | – | > 10 µM |
| COc1ccc2c(c1)c(-c1[nH]c(NC(C)=O)nc1C)cn2S(=O)(=O)c1ccc2ccccc2c1 | – | Insoluble | – | – | > 10 µM |
| COc1ccc2c(c1)c(-c1cnc(N)[nH]1)cn2S(=O)(=O)c1cccc(F)c1.Cl | – | Soluble | – | – | – |
| COc1ccc2c(c1)c(-c1cnc(NC(C)=O)[nH]1)cn2S(=O)(=O)c1cccc(F)c1 | – | Insoluble | – | – | > 10 µM |
| CCC(=O)Nc1nc(C)c(-c2cn(S(=O)(=O)c3cccc4ccccc34)c3ccc(OC)cc23)[nH]1 | – | Insoluble | – | – | – |
